The entries come from a sample that favours hits as a whole.
H9c2 protect: myocardial damage modulation in H9c2 cells; H9c2 cardiomyocytes, H2O2 injury protection, ATPLite, 2 h; protection from H2O2 cell death, % at 20 µM; hit rate 0.63% among 360,000; AID 588492;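 active = compounds giving at least 50% protection of heart cells from peroxide-induced death in the single-dose screen, raw or plate-pattern-corrected value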;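 also: 0% = DMSO wells with peroxide and 100% = DMSO wells without peroxide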
UPR XBP1 act: adaptive UPR (XBP1) activation; CHO-XBP1 luciferase reporter, IRE1-XBP1 UPR activation, luminescence; percent of tunicamycin response, DMSO as zero; activation, % at 20 µM; hit rate 0.33% among 330,000; AID 463104;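 active = versus positive control, 20 µM dose yields 30% or more activation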;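 also: 100% = tunicamycin at 10 µg/mL and 0% = DMSO only wells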
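Assay system: IRE1-XBP1 luciferase reporter CHO line. Input: 1000 cells/well. Buffer or medium: F12 with 10% serum. Doses: 20 µM, 1% DMSO. Times: overnight seeding at 37 °C, 6 h compound treatment at 37 °C. Technique: Steady-Glo luciferase glow luminescence, 10 min after reagent addition.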
CHOP inhibitor: blocks CHOP induction under ER stress; hit rate 3.8% among 220,000; inhibition, % at 10 µM; CHO-K1 CHOP-promoter luciferase, tunicamycin-induced, 15-18 h; AID 2732;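 active = compounds that reduced the stress-induced luciferase reporter signal by more than about 70% of percent inhibition, limit read from the data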;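 also: 0% = tunicamycin plus vehicle and 100% = wells without tunicamycin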
CHOP UPR activ: activators of apoptotic arm of unfolded protein response (CHOP); CHO-CHOP luciferase reporter, UPR activation, luminescence; percent of tunicamycin response over DMSO baseline; activation, % at 10 µM; hit rate 0.34% among 330,000; AID 449763;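 active = at 10 µM dose, activation of 40% or more, normalized to positive control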;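 also: 100% = tunicamycin at 10 µg/mL and 0% = DMSO alone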
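Dosing – one dose, 10 µM in 0.5% DMSO · System – CHO-CHOP cells, stable luciferase reporter of PERK-eIF2a-CHOP signalling · Input – 500 cells/well · Control set – tunicamycin 10 µg/mL final as positive, DMSO-only wells as negative · Timing – 6 h compound treatment, 37 °C · Measure – % activation vs tunicamycin · Technique – luminescence read with Steady-Glo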
iPSC survival up: increases survival of single human iPS cells | hiPSC single-cell survival, ATPlite luminescence; 100% = ROCK inhibitor wells, 0% = DMSO | survival enhancement, % at 20 µM | hit rate 0.044% among 360,000; in the data active = survival enhancement above about 18%;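 also: cells exposed to compounds for 16 hours before the ATP read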
* = called active by the depositor; . = no result shown.

SMILES	H9c2 protect	UPR XBP1 act	CHOP inhibitor	CHOP UPR activ	iPSC survival up
COc1ccc(/C=N/NC(=O)CNC(=O)/C=C/c2ccccc2OC)cc1	2.9	-1.7	.	-1.9	1.3
O=C(Nc1ccc2cn[nH]c2c1)c1c(Cl)cccc1Cl	-3.4	1.7	42.7	-1.8	2.7
CCc1nnc(NC(=O)Cn2c(=O)oc3ccccc32)s1	13.1	-2.2	-6.7	-3.2	4.7
O=C(Nc1nc2c(s1)CCCC2)c1cc(-c2ccccc2)nc2ccccc12	-4.7	-4.3	80.8*	2.7	-0.9
O=C(COC(=O)Cc1n[nH]c(=O)c2ccccc12)NNC(=O)c1ccc(Cl)cc1	65.8*	5.8	.	-1.5	-0.5
N#C/C(=C\c1c[nH]c2ccccc12)C(=O)NC1CC1	-8.9	1.8	.	10.0	-0.2
CCOC(=O)c1sc(NC(=O)CSc2n[nH]c(-c3ccncc3)n2)c(C#N)c1C	-30.5	-1.4	85.0*	0.5	-1.4
N#C/C(=C(/O)COC(=O)CSc1ccc(Cl)cc1)c1nc2ccccc2[nH]1	-17.1	-2.6	81.8*	-0.5	3.1
CCNC(=O)C1(C)CCCN(C(=O)c2ccc(F)c(C)c2)C1 (stereo not given)	-0.6	.	.	.	-2.3
Cc1nc(-c2cccc(NS(=O)(=O)c3ccccc3)c2)cs1	-12.6	1.4	10.1	1.1	5.3
Clc1ccc(-c2nnc(-c3ccccc3)nc2-c2c[nH]c3ccccc23)cc1	-3.7	-1.2	84.7*	-0.5	-0.3
Cc1ccc(CC(=O)NCc2cccnc2)cc1	.	-3.3	-3.7	-0.9	.
C[C@H](NC(=O)c1nc[nH]c1C(=O)NCC(=O)OCc1ccccc1)c1ccccc1	83.8*	-1.9	.	0.8	-1.1
Fc1ccc(CSc2nc3ncc(Br)cc3[nH]2)cc1	0.1	-0.2	74.0*	-0.7	-1.4
Clc1ccc(-c2ccc(CNCc3ccccn3)o2)cc1	6.0	0.9	.	3.6	-0.3
Cc1ccc(CN(C)CC(=O)Nc2ccc3c(c2)CCC3)cc1	-19.9	-0.7	-24.9	2.0	-1.1
COc1ccc(CC(=O)Nc2ccc(-c3nnc(-c4ccccc4)o3)cc2)cc1OC	1.8	2.5	74.1*	1.6	-1.9
COc1ccc(CNC(=O)c2ccc(N3CCC4(CC3)CC(c3ccc(Cl)cc3)=NO4)c(NC(=O)Cc3ccc(F)cc3)c2)cc1	-5.2	0.5	.	0.8	0.5
Cc1onc(-c2ccccc2)c1C(=O)NC(=S)NNC(=O)c1ccccc1O	59.6*	0.3	77.5*	0.3	-1.2
C[C@H](NC(=O)c1ccco1)C(=O)NNC(=O)c1ccc(F)cc1	2.5	-3.7	.	-1.2	-3.3
O=C(CCS(=O)(=O)c1ccc(F)cc1)Nc1nc(-c2ccccn2)cs1	28.7	-2.7	.	0.4	0.3
Cc1ccn2c(C(=O)CSc3ccccc3Cl)c(C)nc2c1	-2.1	4.0	72.7*	4.0	0.1
CCc1cccc2c(C(=O)COC(=O)c3ccc([N+](=O)[O-])s3)c[nH]c12	-14.3	5.0	73.3*	0.1	1.2
COc1ccc(NC(=O)COC(=O)c2c3c(nc4ccccc24)CCCC3)cc1	13.9	1.6	16.7	2.2	3.3
O=C(Nc1ccc(F)c(F)c1)c1cnc(-c2ccccc2)nc1-c1ccccc1	-14.5	7.4	93.6*	-0.2	0.1
SMILES	H9c2 protect	UPR XBP1 act	CHOP inhibitor	CHOP UPR activ	iPSC survival up
Cc1ccc(/C=N/Nc2nc(Cl)c(Cl)cc2Cl)s1	-4.0	6.7	82.5*	4.1	-0.1
CCCCC(=O)NC(c1ccccc1)c1ccc2cccnc2c1O (stereo not given)	41.5	2.1	.	5.2	-0.2
CC(NS(=O)(=O)c1ccc(Br)cc1F)[C@H](O)c1ccccc1 (stereo not given in full)	3.0	.	.	.	0.1
COC(=O)[C@]12CCCCC=C1N(Cc1ccc(Cl)cc1Cl)C(=O)[C@H](CC(=O)N1CCN(C(=O)c3ccco3)CC1)C2	.	.	.	.	-0.5
O=C(N/N=C1/CC(c2ccccc2)Oc2ccccc21)C1CC1 (stereo not given)	3.9	3.8	93.0*	1.2	-0.2
Cc1cc(C(=O)CS(=O)(=O)c2ccc(F)cc2)cc(C)c1O	-0.7	-1.5	.	3.4	1.6
CCOC(=O)NC(NCc1ccccc1Cl)(C(F)(F)F)C(F)(F)F	0.3	3.1	95.1*	0.3	-1.3
Cc1ccc(S(=O)(=O)CC(=O)Nc2nc(-c3ccccc3)cs2)cc1	-7.6	-4.8	90.1*	0.8	4.3

Assay outcomes: PubChem, several laboratories
